# Experimental data reported in ChEMBL document CHEMBL3627671, “Novel derivatives of nitro-substituted salicylic acids: Synthesis, antimicrobial activity and cytotoxicity” (Bioorg Med Chem, 2015).
# What was measured:
# Assay type in all cases: functional
# [1] = tested on: Trichophyton mentagrophytes; experiment: Antifungal activity against Trichophyton mentagrophytes 445 after 24 hrs by microdilution broth method; conditions: Trichophyton mentagrophytes, 445, 24 h
# Enterococcus sp. [2] = experiment: Antibacterial activity against Enterococcus sp. J 14365/08 after 48 hrs by microdilution broth method; conditions: J 14365/08, 48 h
# In short: (§1)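 Mueller-Hinton broth microdilution (modified M07-A07), pH 7.4 (±0.2). Compounds dissolved in DMSO, tested at final 500 to 0.49 µmol/L. Inoculum in sterile water matched to 0.5 McFarland. Incubated in the dark, humid atmosphere, 35 °C, read at 24 and 48 h visually and at 540 nm. MIC taken as ≥95% growth reduction (IC95) versus control.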
# [3] = tested on: Staphylococcus epidermidis; experiment: Antibacterial activity against Staphylococcus epidermidis H 6966/08 after 24 hrs by microdilution broth method; conditions: H 6966/08, 24 h; in short: as §1
# Staphylococcus aureus [4] = experiment: Antibacterial activity against Staphylococcus aureus CCM 4516/08 after 48 hrs by microdilution broth method; conditions: CCM 4516/08, 48 h
# Lichtheimia corymbifera [5] = experiment: Antifungal activity against Absidia corymbifera 272 after 24 hrs by microdilution broth method; conditions: Lichtheimia corymbifera, 272, 24 h
# In short: (§2)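 CLSI M27-A3 broth microdilution in RPMI 1640 with glutamine, buffered to pH 7.0 with MOPS; DMSO diluent. Yeast inoculum 5 × 10^3 ± 0.2 CFU/mL. Moulds grown on Sabouraud agar 3–10 days before spore harvest, final inoculum 0.5-5 × 10^4 CFU/mL, checked in a Bürker chamber. Incubated dark, humid, 35 °C, read at 24 and 48 h visually and at 540 nm. MIC taken as ≥80% (yeasts) or ≥50% (filamentous) growth reduction versus control.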
# Candida albicans [6] = experiment: Antifungal activity against Candida albicans ATCC 44859 after 48 hrs by microdilution broth method; conditions: ATCC 44859, 48 h; in short: as §2
# [7] = tested on: Mycobacterium tuberculosis; experiment: Antimycobacterial activity against Mycobacterium tuberculosis H37Rv 331/88 after 14 days; conditions: H37Rv 331/88, 336 h
# Staphylococcus aureus [8] = experiment: Antibacterial activity against Staphylococcus aureus CCM 4516/08 after 24 hrs by microdilution broth method; conditions: CCM 4516/08, 24 h
# Mycobacterium kansasii [9] = experiment: Antimycobacterial activity against Mycobacterium kansasii 235/80 after 14 days; conditions: 235/80, 336 h
# In short: (§3)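 Šula's semisynthetic medium micromethod at 37 °C, read after 7, 14 and 21 days. The 1.0 McFarland suspension was diluted 10^-4. MIC determined. 6509/96 is a clinical isolate.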
# Pseudomonas aeruginosa [10] = experiment: Antibacterial activity against Pseudomonas aeruginosa CCM 1961 after 48 hrs by microdilution broth method; conditions: CCM 1961, 48 h; in short: as §1
# Aspergillus fumigatus [11] = experiment: Antifungal activity against Aspergillus fumigatus 231 after 24 hrs by microdilution broth method; conditions: Aspergillus fumigatus, 231, 24 h; in short: as §2
# Candida tropicalis [12] = experiment: Antifungal activity against Candida tropicalis 156 after 24 hrs by microdilution broth method; conditions: Candida tropicalis, 156, 24 h; in short: as §2
# Mycobacterium kansasii [13] = experiment: Antimycobacterial activity against Mycobacterium kansasii 6509/96 after 7 days; conditions: 6509/96, 168 h; in short: as §3
# Trichosporon asahii [14] = experiment: Antifungal activity against Trichosporon asahii 1188 after 24 hrs by microdilution broth method; conditions: Trichosporon asahii, 1188, 24 h; in short: as §2
# Mycobacterium kansasii [15] = experiment: Antimycobacterial activity against Mycobacterium kansasii 6509/96 after 14 days; conditions: 6509/96, 336 h; in short: as §3
# Mycobacterium avium [16] = experiment: Antimycobacterial activity against Mycobacterium avium 330/80 after 21 days; conditions: 330/80, 504 h
# Escherichia coli [17] = experiment: Antibacterial activity against Escherichia coli CCM4517 after 24 hrs by microdilution broth method; conditions: CCM4517, 24 h; in short: as §1
# Enterococcus sp. [18] = experiment: Antibacterial activity against Enterococcus sp. J 14365/08 after 24 hrs by microdilution broth method; conditions: J 14365/08, 24 h; in short: as §1
# Klebsiella pneumoniae [19] = experiment: Antibacterial activity against ESBL-positive Klebsiella pneumoniae J 14368/08 after 24 hrs by microdilution broth method; conditions: J 14368/08, 24 h; in short: as §1
# Mycobacterium kansasii [20] = experiment: Antimycobacterial activity against Mycobacterium kansasii 6509/96 after 21 days; conditions: 6509/96, 504 h; in short: as §3
# [21] = tested on: Trichophyton mentagrophytes; experiment: Antifungal activity against Trichophyton mentagrophytes 445 after 48 hrs by microdilution broth method; conditions: Trichophyton mentagrophytes, 445, 48 h
# Klebsiella pneumoniae [22] = experiment: Antibacterial activity against Klebsiella pneumoniae D 11750/08 after 24 hrs by microdilution broth method; conditions: D 11750/08, 24 h; in short: as §1
# Nakaseomyces glabratus [23] = experiment: Antifungal activity against Candida glabrata 20/I after 24 hrs by microdilution broth method; in short: as §2
# Nakaseomyces glabratus [24] = experiment: Antifungal activity against Candida glabrata 20/I after 48 hrs by microdilution broth method; in short: as §2
# Klebsiella pneumoniae [25] = experiment: Antibacterial activity against Klebsiella pneumoniae D 11750/08 after 48 hrs by microdilution broth method; conditions: D 11750/08, 48 h; in short: as §1
# Escherichia coli [26] = experiment: Antibacterial activity against Escherichia coli CCM4517 after 48 hrs by microdilution broth method; conditions: CCM4517, 48 h; in short: as §1
# [27] = tested on: Mycobacterium tuberculosis; experiment: Antimycobacterial activity against Mycobacterium tuberculosis H37Rv 331/88 after 21 days; conditions: H37Rv 331/88, 504 h
# Klebsiella pneumoniae [28] = experiment: Antibacterial activity against ESBL-positive Klebsiella pneumoniae J 14368/08 after 48 hrs by microdilution broth method; conditions: J 14368/08, 48 h; in short: as §1
# Mycobacterium kansasii [29] = experiment: Antimycobacterial activity against Mycobacterium kansasii 235/80 after 7 days; conditions: 235/80, 168 h; in short: as §3
# Candida tropicalis [30] = experiment: Antifungal activity against Candida tropicalis 156 after 48 hrs by microdilution broth method; conditions: Candida tropicalis, 156, 48 h; in short: as §2
# Pichia kudriavzevii [31] = experiment: Antifungal activity against Candida krusei E28 after 24 hrs by microdilution broth method; conditions: E28, 24 h; in short: as §2
# Mycobacterium avium [32] = experiment: Antimycobacterial activity against Mycobacterium avium 330/80 after 14 days; conditions: 330/80, 336 h
# Candida albicans [33] = experiment: Antifungal activity against Candida albicans ATCC 44859 after 24 hrs by microdilution broth method; conditions: ATCC 44859, 24 h; in short: as §2
# Pseudomonas aeruginosa [34] = experiment: Antibacterial activity against Pseudomonas aeruginosa CCM 1961 after 24 hrs by microdilution broth method; conditions: CCM 1961, 24 h; in short: as §1
# Aspergillus fumigatus [35] = experiment: Antifungal activity against Aspergillus fumigatus 231 after 48 hrs by microdilution broth method; conditions: Aspergillus fumigatus, 231, 48 h; in short: as §2
# Pichia kudriavzevii [36] = experiment: Antifungal activity against Candida krusei E28 after 48 hrs by microdilution broth method; conditions: E28, 48 h; in short: as §2
# Mycobacterium kansasii [37] = experiment: Antimycobacterial activity against Mycobacterium kansasii 235/80 after 21 days; conditions: 235/80, 504 h; in short: as §3
# Staphylococcus aureus [38] = experiment: Antibacterial activity against methicillin-resistant Staphylococcus aureus H 5996/08 after 48 hrs by microdilution broth method; conditions: H 5996/08, 48 h
# Trichosporon asahii [39] = experiment: Antifungal activity against Trichosporon asahii 1188 after 48 hrs by microdilution broth method; conditions: Trichosporon asahii, 1188, 48 h; in short: as §2
# Staphylococcus aureus [40] = experiment: Antibacterial activity against methicillin-resistant Staphylococcus aureus H 5996/08 after 24 hrs by microdilution broth method; conditions: H 5996/08, 24 h
# [41] = tested on: Staphylococcus epidermidis; experiment: Antibacterial activity against Staphylococcus epidermidis H 6966/08 after 48 hrs by microdilution broth method; conditions: H 6966/08, 48 h; in short: as §1
# Lichtheimia corymbifera [42] = experiment: Antifungal activity against Absidia corymbifera 272 after 48 hrs by microdilution broth method; conditions: Lichtheimia corymbifera, 272, 48 h; in short: as §2
smiles,measurement,setting,value
O=C(Nc1cccc(Br)c1)c1cc([N+](=O)[O-])ccc1O,MIC,[1],250 µM
same,MIC,Enterococcus sp. [2],> 500 µM
same,MIC,[3],31.2 µM
same,MIC,Staphylococcus aureus [4],62.5 µM
same,MIC,Lichtheimia corymbifera [5],500 µM
same,MIC,Candida albicans [6],> 500 µM
same,MIC,[7],16 µM
same,MIC,Staphylococcus aureus [8],31.2 µM
same,MIC,Mycobacterium kansasii [9],62.5 µM
same,MIC,Pseudomonas aeruginosa [10],> 500 µM
same,MIC,Aspergillus fumigatus [11],500 µM
same,MIC,Candida tropicalis [12],> 500 µM
same,MIC,Mycobacterium kansasii [13],32 µM
same,MIC,Trichosporon asahii [14],500 µM
same,MIC,Mycobacterium kansasii [15],62.5 µM
same,MIC,Mycobacterium avium [16],250 µM
same,MIC,Escherichia coli [17],> 500 µM
same,MIC,Enterococcus sp. [18],500 µM
same,MIC,Klebsiella pneumoniae [19],> 500 µM
same,MIC,Mycobacterium kansasii [20],62.5 µM
same,MIC,[21],250 µM
same,MIC,Klebsiella pneumoniae [22],> 500 µM
same,MIC,Nakaseomyces glabratus [23],> 500 µM
same,MIC,Nakaseomyces glabratus [24],> 500 µM
same,MIC,Klebsiella pneumoniae [25],> 500 µM
same,MIC,Escherichia coli [26],> 500 µM
same,MIC,[27],16 µM
same,MIC,Klebsiella pneumoniae [28],> 500 µM
same,MIC,Mycobacterium kansasii [29],32 µM
same,MIC,Candida tropicalis [30],> 500 µM
same,MIC,Pichia kudriavzevii [31],500 µM
same,MIC,Mycobacterium avium [32],125 µM
same,MIC,Candida albicans [33],> 500 µM
same,MIC,Pseudomonas aeruginosa [34],> 500 µM
same,MIC,Aspergillus fumigatus [35],500 µM
same,MIC,Pichia kudriavzevii [36],> 500 µM
same,MIC,Mycobacterium kansasii [37],62.5 µM
same,MIC,Staphylococcus aureus [38],62.5 µM
same,MIC,Trichosporon asahii [39],500 µM
same,MIC,Staphylococcus aureus [40],31.2 µM
same,MIC,[41],250 µM
same,MIC,Lichtheimia corymbifera [42],500 µM
